# Activity calls are given as the source filed them. The calls are words filed in the database; no cut-off is given here.
# Columns and labels:
# [1] = Selectivity index, ratio of EC50 for toxicity in human BEAS2B cells to MIC50 for antifungal activity against ITC and FLC-resistant Candida albicans ATCC MYA-1003; format: cell-based; settings: BEAS-2B cells, read-out: Selectivity Index
# How it was run: (§1)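 Selectivity index is the EC50 against the mammalian line (A549 or BEAS-2B) divided by the MIC against the given fungal strain.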
# [2] = system: Candida albicans; assay: Antifungal activity against Candida albicans ATCC 10231 incubated for 48 hrs by modified CLSI M27-A3 protocol based method; format: functional; settings: ATCC 10231, 48 h, read-out: MIC100
# How it was run: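 For C. albicans ATCC 10231, C. krusei ATCC 6258 and C. parapsilosis ATCC 22019, MIC-0 was read, meaning complete growth inhibition. For azole controls, MIC-2 (50% growth inhibition) was reported instead. Caspofungin and voriconazole were tested here; other controls came from earlier work.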
# [3] = Hemolytic activity in mouse erythrocytes assessed as hemolysis level at 31.3 ug/ml incubated for 1 hr at 37 degC; format: ADME, cell-based, Erythrocyte; settings: read-out: Activity
# How it was run: (§2)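 Mouse erythrocytes incubated 1 h at 37 °C with test agents over 1.95 to 125 µg/mL. Percent lysis is read for each concentration.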
# [4] = Selectivity index, ratio of EC50 for toxicity in human BEAS2B cells to MIC for antifungal activity against Candida parapsilosis ATCC 22019; settings: BEAS-2B cells
# [5] = Selectivity index, ratio of EC50 for toxicity in human A549 cells to MIC for antifungal activity against Candida parapsilosis ATCC 22019
# [6] = system: Aspergillus terreus; assay: Antifungal activity against Aspergillus terreus ATCC MYA-3633 incubated for 48 hrs by CLSI M38-A2 protocol based method; format: functional; settings: ATCC MYA-3633, 48 h, read-out: MIC100
# [7] = Selectivity index, ratio of […] for toxicity in human BEAS2B cells to MIC50 for antifungal activity against Aspergillus flavus ATCC MYA-3631; format: cell-based; settings: BEAS-2B cells, read-out: Selectivity Index
# [8] = Selectivity index, ratio of EC50 for toxicity in human A549 cells to MIC100 for antifungal activity against Candida albicans ATCC 10231; format: cell-based; settings: read-out: Selectivity Index; how it was run: as §1
# [9] = system: Candida albicans; assay: Antifungal activity against Candida albicans ATCC 64124 incubated for 48 hrs by modified CLSI M27-A3 protocol based method; format: functional; settings: ATCC 64124, 48 h
# [10] = system: Candida albicans; assay: Antifungal activity against ITC and FLC-resistant Candida albicans ATCC 1237 incubated for 48 hrs by modified CLSI M27-A3 protocol based method; format: functional; settings: ATCC 1237, 48 h
# How it was run: (§3)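 Because these Candida strains show trailing growth, MIC-2 was read, meaning 50% growth inhibition. Caspofungin and voriconazole were tested here; other controls came from earlier work.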
# [11] = Selectivity index, ratio of EC50 for toxicity in human A549 cells to MIC50 for antifungal activity against ITC and FLC-susceptible Candida albicans ATCC MYA-2310; format: cell-based; settings: read-out: Selectivity Index; how it was run: as §1
# [12] = Hemolytic activity in mouse erythrocytes assessed as hemolysis level at 3.9 ug/ml incubated for 1 hr at 37 degC; format: ADME, cell-based, Erythrocyte; settings: read-out: Activity; how it was run: as §2
# [13] = Selectivity index, ratio of EC50 for toxicity in human A549 cells to MIC50 for antifungal activity against ITC and FLC-resistant Candida albicans ATCC 1237; format: cell-based; settings: read-out: Selectivity Index; how it was run: as §1
# [14] = Selectivity index, ratio of EC50 for toxicity in human BEAS2B cells to MIC50 for antifungal activity against Candida glabrata ATCC 2001; format: cell-based; settings: BEAS-2B cells, read-out: Selectivity Index; how it was run: as §1
# [15] = Selectivity index, ratio of EC50 for toxicity in human BEAS2B cells to MIC100 for antifungal activity against Candida albicans ATCC 10231; format: cell-based; settings: BEAS-2B cells, read-out: Selectivity Index; how it was run: as §1
# [16] = system: Candida albicans; assay: Antifungal activity against ITC and FLC-susceptible Candida albicans ATCC MYA-2876 incubated for 48 hrs by modified CLSI M27-A3 protocol based method; format: functional; settings: ATCC MYA-2876, 48 h; how it was run: as §3
# [17] = system: BEAS-2B; assay: Toxicity in human BEAS2B cells assessed as cell viability at 15.6 ug/ml incubated for 24 hrs by resazurin dye based assay
# [18] = system: A549; assay: Toxicity in human A549 cells assessed as cell viability at 15.6 ug/ml incubated for 24 hrs by resazurin dye based assay; settings: a549, 24 h
# [19] = system: Candida albicans; assay: Induction of membrane permeabilization in Candida albicans ATCC 10231 at 1 to 4 times MIC incubated for 1 hr by propidium iodide staining based fluorescence microscopy; format: functional, organism-based
# How it was run: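 C. albicans ATCC 10231 treated at 1× and 4× MIC and stained with propidium iodide, a membrane-impermeant dye, to detect membrane damage. Untreated cells, FLC (7.8 µg/mL) and KANB (C14) (7.8 µg/mL) serve as comparators.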
Compound,selectivity ratio [1],MIC [2],"hemolysis at 1 h, 31.3 ug/ml [3]",selectivity ratio [4],selectivity ratio [5],MIC [6],selectivity ratio [7],selectivity ratio [8],MIC50 [9],MIC50 [10],selectivity ratio [11],"hemolysis at 1 h, 3.9 ug/ml [12]",selectivity ratio [13],selectivity ratio [14],selectivity ratio [15],MIC50 [16],viability [17],viability [18],Activity [19]
CCCCCC(O)(Cn1cncn1)c1ccccc1Cl (configuration not stated),4,26.5 µM,0%,261,261,53.1 µM,1,4,> 106 µM,3.3 µM,32,0%,32,32,4,3.3 µM,,,
CCCCCC(O)(Cn1cncn1)c1ccc(F)cc1 (configuration not stated),1,14.1 µM,,69,65,113 µM,1,8,> 113 µM,7 µM,8,,16,4,8,28.1 µM,,,
CCCCC(O)(Cn1cncn1)c1ccc(Cl)cc1Cl (configuration not stated) [HEXACONAZOLE],32,0.76 µM,0%,1040,1040,3.1 µM,8,130,12.4 µM,24.8 µM,16,0%,4,8,130,6.2 µM,> 85%,> 85%,
CCCCCC(O)(Cn1cncn1)c1ccccc1F (configuration not stated),8,14.1 µM,0%,261,308,14.1 µM,4,9,> 113 µM,3.5 µM,38,0%,38,32,8,3.5 µM,,,
CCCC(O)(Cn1cncn1)c1ccc(Cl)cc1Cl (configuration not stated),32,0.8 µM,,1040,1040,13 µM,2,130,13 µM,26 µM,8,,4,8,130,6.5 µM,> 85%,> 85%,
CCCCCC(O)(Cn1cncn1)c1ccc(F)cc1F (configuration not stated),16,6.6 µM,10.1%,1040,1040,> 106 µM,2,16,26.4 µM,26.4 µM,4,0%,4,4,16,26.4 µM,,,inactive

# Source: ChEMBL document CHEMBL4265871, “Novel alkylated azoles as potent antifungals” (Eur J Med Chem, 2017)
